Laboratory results reported in ChEMBL document CHEMBL2346604, “Synthesis of nordihydroguaiaretic acid derivatives and their bioactivities on S. pombe and K562 cell lines” (Eur J Med Chem, 2013).
Values after ≈ are worked out from the molar mass of the structure shown. Active and inactive are the calls of the source. The calls are words filed in the database; no cut-off is given here.

Key:
K562 [1] = assay: Inhibition of growth metabolism of human K562 cells assessed as growth rate constant at 6 mg/L at 37 degC by TAM air microcalorimetry; assay type: functional
Summary of the method: (§1)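 K562 cells in supplemented RPMI 1640 (10% FBS) seeded at 1×10⁶ cells/mL with compound at graded concentrations. Heat flow recorded in real time in an eight-channel isothermal microcalorimeter (TAM Air). Rate constant k derived from thermogenic growth curves. Inhibition ratio I = (k0 − kc)/k0 × 100% relative to untreated cells, and IC50 is the concentration at I = 50%. Mean ± S.D., n = 3.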

K562 [2] = assay: Inhibition of growth metabolism of human K562 cells at 37 degC by TAM air microcalorimetry; assay type: functional, cell-based; summary of the method: as §1
[3] = tested on: Schizosaccharomyces pombe; assay: Inhibitive ratio of growth metabolism of Schizosaccharomyces pombe ACCC 20047 at 320 mg/L at 32 degC by TAM air microcalorimetry (reference value: 0%); assay type: functional
Summary of the method: (§2)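 Cells seeded at 1×10⁶ cells/mL with compound at a range of concentrations. Heat output recorded continuously in a TAM Air isothermal microcalorimeter. Growth rate constant k taken from power-time curves. I = (k0 − kc)/k0 × 100%, and IC50 is the concentration giving I = 50%. n = 3.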

[4] = tested on: Schizosaccharomyces pombe; assay: Inhibition of growth metabolism of Schizosaccharomyces pombe ACCC 20047 assessed as growth rate constant at 240 mg/L at 32 degC by TAM air microcalorimetry; assay type: functional; summary of the method: as §2
[5] = tested on: Schizosaccharomyces pombe; assay: Inhibition of growth metabolism of Schizosaccharomyces pombe ACCC 20047 assessed as growth rate constant at 40 mg/L at 32 degC by TAM air microcalorimetry; assay type: functional; summary of the method: as §2
K562 [6] = assay: Inhibitive ratio of growth metabolism of human K562 cells at 6 mg/L at 37 degC by TAM air microcalorimetry (reference value: 0%); assay type: functional; summary of the method: as §1
[7] = tested on: Schizosaccharomyces pombe; assay: Inhibitive ratio of growth metabolism of Schizosaccharomyces pombe ACCC 20047 at 20 mg/L at 32 degC by TAM air microcalorimetry (reference value: 0%); assay type: functional; summary of the method: as §2
[8] = tested on: Schizosaccharomyces pombe; assay: Inhibition of growth metabolism of Schizosaccharomyces pombe ACCC 20047 at 32 degC by TAM air microcalorimetry; assay type: functional, organism-based; summary of the method: as §2
[9] = tested on: Schizosaccharomyces pombe; assay: Inhibitive ratio of growth metabolism of Schizosaccharomyces pombe ACCC 20047 at 160 mg/L at 32 degC by TAM air microcalorimetry (reference value: 0%); assay type: functional; summary of the method: as §2
[10] = tested on: Schizosaccharomyces pombe; assay: Inhibitive ratio of growth metabolism of Schizosaccharomyces pombe ACCC 20047 at 80 mg/L at 32 degC by TAM air microcalorimetry (reference value: 0%); assay type: functional; summary of the method: as §2
K562 [11] = assay: Inhibitive ratio of growth metabolism of human K562 cells at 3 mg/L at 37 degC by TAM air microcalorimetry (reference value: 0%); assay type: functional; summary of the method: as §1
[12] = tested on: Schizosaccharomyces pombe; assay: Inhibition of growth metabolism of Schizosaccharomyces pombe ACCC 20047 assessed as growth rate constant at 20 mg/L at 32 degC by TAM air microcalorimetry; assay type: functional; summary of the method: as §2
K562 [13] = assay: Inhibition of growth metabolism of human K562 cells assessed as growth rate constant at 8 mg/L at 37 degC by TAM air microcalorimetry; assay type: functional; summary of the method: as §1
K562 [14] = assay: Inhibitive ratio of growth metabolism of human K562 cells at 4 mg/L at 37 degC by TAM air microcalorimetry (reference value: 0%); assay type: functional; summary of the method: as §1
K562 [15] = assay: Inhibition of growth metabolism of human K562 cells assessed as growth rate constant at 2 mg/L at 37 degC by TAM air microcalorimetry; assay type: functional; summary of the method: as §1
[16] = tested on: Schizosaccharomyces pombe; assay: Inhibitive ratio of growth metabolism of Schizosaccharomyces pombe ACCC 20047 at 240 mg/L at 32 degC by TAM air microcalorimetry (reference value: 0%); assay type: functional; summary of the method: as §2
K562 [17] = assay: Induction of apoptosis in human K562 cells assessed as mitochondrial transmembrane potential at 4 mg/L after 24 hrs by Rh123 staining based fluorescence spectrophotometer analysis (reference value: 277.9 +/-1.4%); assay type: functional
K562 [18] = assay: Inhibition of growth metabolism of human K562 cells assessed as growth rate constant at 3 mg/L at 37 degC by TAM air microcalorimetry; assay type: functional; summary of the method: as §1
K562 [19] = assay: Induction of apoptosis in human K562 cells assessed as mitochondrial transmembrane potential at 6 mg/L after 18 hrs by Rh123 staining based fluorescence spectrophotometer analysis (reference value: 788.8 +/-1.0%); assay type: functional
[20] = tested on: Schizosaccharomyces pombe; assay: Inhibition of growth metabolism of Schizosaccharomyces pombe ACCC 20047 assessed as growth rate constant at 160 mg/L at 32 degC by TAM air microcalorimetry; assay type: functional; summary of the method: as §2
[21] = tested on: Schizosaccharomyces pombe; assay: Inhibition of growth metabolism of Schizosaccharomyces pombe ACCC 20047 assessed as growth rate constant at 380 mg/L at 32 degC by TAM air microcalorimetry; assay type: functional; summary of the method: as §2
K562 [22] = assay: Induction of apoptosis in human K562 cells assessed as mitochondrial transmembrane potential at 6 mg/L after 12 hrs by Rh123 staining based fluorescence spectrophotometer analysis (reference value: 668.2 +/-0.8%); assay type: functional
[23] = tested on: Schizosaccharomyces pombe; assay: Inhibitive ratio of growth metabolism of Schizosaccharomyces pombe ACCC 20047 at 380 mg/L at 32 degC by TAM air microcalorimetry (reference value: 0%); assay type: functional; summary of the method: as §2
K562 [24] = assay: Inhibitive ratio of growth metabolism of human K562 cells at 2 mg/L at 37 degC by TAM air microcalorimetry (reference value: 0%); assay type: functional; summary of the method: as §1
K562 [25] = assay: Induction of apoptosis in human K562 cells assessed as mitochondrial transmembrane potential at 4 mg/L after 18 hrs by Rh123 staining based fluorescence spectrophotometer analysis (reference value: 788.8 +/-1.0%); assay type: functional
K562 [26] = assay: Inhibition of growth metabolism of human K562 cells assessed as growth rate constant at 4 mg/L at 37 degC by TAM air microcalorimetry; assay type: functional; summary of the method: as §1
K562 [27] = assay: Induction of late apoptosis in human K562 cells assessed as cell membrane structural changes, smaller nuclear size, chromatin assembly under nuclear envelope, clear nuclear membrane structure, lipid droplets in cytoplasm, protruded cell surface with red nucleus at 4 to 6 mg/L after 12 to 24 hrs by propidium iodide staining based fluorescence microscopy; assay type: functional
Summary of the method: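 K562 groups at 0, 4.0 and 6.0 mg/L were held 12, 18 or 24 h at 37 °C in 5% CO2. Cells (1 mL) were collected, washed three times in PBS, stained with propidium iodide for 5 min in the dark and washed. Morphology of membrane, nucleus, chromatin and cytoplasm was scored against untreated controls.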

K562 [28] = assay: Inhibition of growth metabolism of human K562 cells assessed as growth rate constant at 5 mg/L at 37 degC by TAM air microcalorimetry; assay type: functional; summary of the method: as §1
K562 [29] = assay: Inhibitive ratio of growth metabolism of human K562 cells at 8 mg/L at 37 degC by TAM air microcalorimetry (reference value: 0%); assay type: functional; summary of the method: as §1
[30] = tested on: Schizosaccharomyces pombe; assay: Inhibition of growth metabolism of Schizosaccharomyces pombe ACCC 20047 assessed as growth rate constant at 320 mg/L at 32 degC by TAM air microcalorimetry; assay type: functional; summary of the method: as §2
K562 [31] = assay: Induction of apoptosis in human K562 cells assessed as mitochondrial transmembrane potential at 6 mg/L after 24 hrs by Rh123 staining based fluorescence spectrophotometer analysis (reference value: 277.9 +/-1.4%)
K562 [32] = assay: Inhibitive ratio of growth metabolism of human K562 cells at 5 mg/L at 37 degC by TAM air microcalorimetry (reference value: 0%); assay type: functional; summary of the method: as §1
[33] = tested on: Schizosaccharomyces pombe; assay: Inhibitive ratio of growth metabolism of Schizosaccharomyces pombe ACCC 20047 at 40 mg/L at 32 degC by TAM air microcalorimetry (reference value: 0%); assay type: functional; summary of the method: as §2
K562 [34] = assay: Induction of apoptosis in human K562 cells assessed as mitochondrial transmembrane potential at 4 mg/L after 12 hrs by Rh123 staining based fluorescence spectrophotometer analysis (reference value: 668.2 +/-0.8%); assay type: functional
[35] = tested on: Schizosaccharomyces pombe; assay: Inhibition of growth metabolism of Schizosaccharomyces pombe ACCC 20047 assessed as growth rate constant at 80 mg/L at 32 degC by TAM air microcalorimetry; assay type: functional; summary of the method: as §2
[36] = tested on: Schizosaccharomyces pombe; assay: Inhibitive ratio of growth metabolism of Schizosaccharomyces pombe ACCC 20047 at 400 mg/L at 32 degC by TAM air microcalorimetry (reference value: 0%); assay type: functional; summary of the method: as §2
K562 [37] = assay: Inhibitive ratio of growth metabolism of human K562 cells at 12 mg/L at 37 degC by TAM air microcalorimetry (reference value: 0%); assay type: functional; summary of the method: as §1
K562 [38] = assay: Inhibitive ratio of growth metabolism of human K562 cells at 14 mg/L at 37 degC by TAM air microcalorimetry (reference value: 0%); assay type: functional; summary of the method: as §1
K562 [39] = assay: Inhibition of growth metabolism of human K562 cells assessed as growth rate constant at 14 mg/L at 37 degC by TAM air microcalorimetry; assay type: functional; summary of the method: as §1
[40] = tested on: Schizosaccharomyces pombe; assay: Inhibition of growth metabolism of Schizosaccharomyces pombe ACCC 20047 assessed as growth rate constant at 400 mg/L at 32 degC by TAM air microcalorimetry; assay type: functional; summary of the method: as §2
K562 [41] = assay: Inhibition of growth metabolism of human K562 cells assessed as growth rate constant at 12 mg/L at 37 degC by TAM air microcalorimetry; assay type: functional; summary of the method: as §1

Row | Structure (SMILES) | Activity (K562 [1]) | IC50 (K562 [2]) | inhibition at 320 µg/mL [3] | Activity [4] | Activity [5] | inhibition at 6 µg/mL (K562 [6]) | inhibition at 20 µg/mL [7] | IC50 [8] | inhibition at 160 µg/mL [9] | inhibition at 80 µg/mL [10] | Activity [12] | Activity (K562 [13]) | inhibition at 4 µg/mL (K562 [14]) | Activity (K562 [15]) | inhibition at 240 µg/mL [16] | Activity [20] | inhibition at 2 µg/mL (K562 [24]) | Activity (K562 [26]) | inhibition at 8 µg/mL (K562 [29]) | Activity [30] | further results
1 | COc1ccc(C[C@@H](C)[C@@H](C)Cc2ccc(OC)c(OC)c2)cc1OC [TERAMEPROCOL] | 1.9712 ×10⁻⁴ /min | 5.87 µg/mL (≈ 16.4 µM) | 44.7% | 0.00322 min⁻¹ | 0.00407 min⁻¹ | 52.9% | 9.48% | 330 µg/mL (≈ 921 µM) | 11.5% | 4.06% | 0.00401 min⁻¹ | 8.5275 ×10⁻⁵ /min | 5.06% | 4.7239 ×10⁻⁴ /min | 27.3% | 0.00392 min⁻¹ | -12.8% | 3.9762 ×10⁻⁴ /min | 79.6% | 0.00245 min⁻¹ | inhibition at 3 µg/mL (K562 [11]): -5.88%; Activity (K562 [17]): 168%; Activity (K562 [18]): 4.4342 ×10⁻⁴ /min; Activity (K562 [19]): 331.5%; Activity [21]: 0.00143 min⁻¹; Activity (K562 [22]): 477.8%; inhibition at 380 µg/mL [23]: 67.7%; Activity (K562 [25]): 615.3%; Activity (K562 [27]): Active; Activity (K562 [28]): 2.7992 ×10⁻⁴ /min; Activity (K562 [31]): 170.7%; inhibition at 5 µg/mL (K562 [32]): 33.2%; inhibition at 40 µg/mL [33]: 8.13%; Activity (K562 [34]): 597.2%; Activity [35]: 0.00425 min⁻¹
2 | COc1ccc(-c2oc(-c3ccc(OC)c(OC)c3)c(C)c2C)cc1OC | 3.1202 ×10⁻⁴ /min | 11.2 µg/mL (≈ 30.5 µM) | 35.3% | 0.00346 min⁻¹ | 0.00429 min⁻¹ | 18.9% | -1.18% | 350 µg/mL (≈ 950 µM) | -1.9% | -2.13% | 0.00427 min⁻¹ | 3.0855 ×10⁻⁴ /min | -13.2% | 3.9155 ×10⁻⁴ /min | 18% | 0.0043 min⁻¹ | -1.79% | 4.3527 ×10⁻⁴ /min | 19.8% | 0.00273 min⁻¹ | inhibition at 400 µg/mL [36]: 73.2%; inhibition at 12 µg/mL (K562 [37]): 57.1%; inhibition at 14 µg/mL (K562 [38]): 80%; Activity (K562 [39]): 7.6784 ×10⁻⁵ /min; Activity [40]: 0.00113 min⁻¹; Activity (K562 [41]): 1.65 ×10⁻⁴ /min; inhibition at 40 µg/mL [33]: -1.66%; Activity [35]: 0.00431 min⁻¹
